# Screening results (PubChem)
# Apaf1 inhib: human Apaf-1 inhibition; reconstituted apoptosome caspase-3 activity, DEVD-Rh110 fluorescence; O14727; inhibition, % at 20 µM; 330,000 tested, 0.71% active; active = inhibition of at least 40% at 20 µM;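 note: plate controls were DMSO wells for no effect and DEVD-CHO caspase inhibitor wells for full effect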
#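 Assay system – apoptosome proteins · Medium – Hepes buffer, pH 7.5 · Also added – cytochrome c with DEVD-Rh110 · Timing – 30 min compound preincubation, 50 min activation, room temperature · Detection – Rh110 fluorescence, excitation 480 nm, emission 540 nm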
# ANO1 activ: mouse TMEM16A channel activation, primary screen; Q8BHY3; HEK293 TMEM16A/YFP-H148Q/I152L, iodide quench fluorescence; stronger effect = lower value; B-score at 10 µM; 340,000 tested, 0.3% active;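 active = fluorescence-ratio B-score plate-corrected deviation score at least 3 library SD below zero, with starting fluorescence score within 5 deviations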;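 note: channel opened by trigger with iodide after compound preincubation; score built on the fluorescence ratio of max minus min over baseline; more negative score means more quench and so TMEM16A activation or potentiation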
# DNA FID counter: displaces DNA intercalator in HCV helicase counter-screen | inhibition, % at 7.9 µM | DNA fluorescent intercalator displacement, fluorescence | 290,000 tested, 0.17% active; in the data active = inhibition above about 37%;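 note: 0% = vehicle and 100% = reference compound; higher means more ethidium bromide displaced from hairpin DNA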
# UBC13 polyUb: blocks human UBC13 polyubiquitin chain formation; P61088; TR-FRET; inhibition, % at 20 µM; 330,000 tested, 0.47% active; AID 485273; in the data active = inhibition above about 45%, passing the limit was not always enough
# TMEM16A inh: mouse TMEM16A channel inhibition, primary screen. Q8BHY3. HEK293 TMEM16A/YFP iodide influx fluorescence, ionomycin. normalized B-score (activity score, 25-100; higher = stronger inhibition) at 10 µM. 310,000 tested, 1.2% active;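 active = ratio plate-corrected score three or more library SD toward inhibition, starting fluorescence score within five deviations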;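 note: score derived from kinetic fluorescence span divided by baseline fluorescence per well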
# TMEM16A reconf: reconfirmed blocker of mouse TMEM16A calcium-activated chloride channel; shares compounds with TMEM16A inh; HEK293 TMEM16A/YFP-H148Q, iodide quench fluorescence; ionomycin added to raise cell calcium; inhibition, % at 10 µM; 2,300 tested, 39% active;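 active = mean duplicate percent inhibition, scaled so buffer wells are 0 and the reference blocker 100, over three buffer SD above buffer mean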
# HEK293 Ca mobil: counter-screen for TMEM16A inhibitors: effect on calcium mobilization | shares compounds with TMEM16A inh | TMEM16A/YFP HEK293, Fluo4 calcium mobilization | calcium response (% of ionomycin), % at 10 µM | 2,300 tested, 2% active | AID 652231;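 active = duplicate-averaged calcium signal over 20% of the ionomycin maximum, relative to buffer baseline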;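 note: each well's signal is peak minus trough fluorescence divided by its pre-addition baseline; 0% = buffer wells and 100% = ionomycin wells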
# Parental YFP cnt: counter-screen for TMEM16A inhibitors: effect in parental YFP-HEK293 cells | shares compounds with TMEM16A inh | iodide YFP quench, ionomycin | YFP ratio F(max-min)/F0 at 10 µM | 2,300 tested, under 10 active | AID 652233;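 active = yellow fluorescent protein signal ratio exceeding the buffer control mean by over 5 SD of those controls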;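 note: ratio is mean of duplicate wells from kinetic YFP trace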
# ClC-1 inh: rat ClC-1 inhibition, TMEM16A specificity screen; shares compounds with TMEM16A inh; CHO ClC-1-YFP, iodide influx fluorescence quench; iodide control reads 0, buffer control 100; ratio percent, % at 10 µM; 2,300 tested, under 10 active; AID 652236;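 active = duplicate-mean ratio percent above the mean of iodide-only control wells, which defines zero, plus 5 of their SD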;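 note: higher percent means stronger block of ClC-1 iodide influx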
# Target sequence (P35524 whole entry, looked up): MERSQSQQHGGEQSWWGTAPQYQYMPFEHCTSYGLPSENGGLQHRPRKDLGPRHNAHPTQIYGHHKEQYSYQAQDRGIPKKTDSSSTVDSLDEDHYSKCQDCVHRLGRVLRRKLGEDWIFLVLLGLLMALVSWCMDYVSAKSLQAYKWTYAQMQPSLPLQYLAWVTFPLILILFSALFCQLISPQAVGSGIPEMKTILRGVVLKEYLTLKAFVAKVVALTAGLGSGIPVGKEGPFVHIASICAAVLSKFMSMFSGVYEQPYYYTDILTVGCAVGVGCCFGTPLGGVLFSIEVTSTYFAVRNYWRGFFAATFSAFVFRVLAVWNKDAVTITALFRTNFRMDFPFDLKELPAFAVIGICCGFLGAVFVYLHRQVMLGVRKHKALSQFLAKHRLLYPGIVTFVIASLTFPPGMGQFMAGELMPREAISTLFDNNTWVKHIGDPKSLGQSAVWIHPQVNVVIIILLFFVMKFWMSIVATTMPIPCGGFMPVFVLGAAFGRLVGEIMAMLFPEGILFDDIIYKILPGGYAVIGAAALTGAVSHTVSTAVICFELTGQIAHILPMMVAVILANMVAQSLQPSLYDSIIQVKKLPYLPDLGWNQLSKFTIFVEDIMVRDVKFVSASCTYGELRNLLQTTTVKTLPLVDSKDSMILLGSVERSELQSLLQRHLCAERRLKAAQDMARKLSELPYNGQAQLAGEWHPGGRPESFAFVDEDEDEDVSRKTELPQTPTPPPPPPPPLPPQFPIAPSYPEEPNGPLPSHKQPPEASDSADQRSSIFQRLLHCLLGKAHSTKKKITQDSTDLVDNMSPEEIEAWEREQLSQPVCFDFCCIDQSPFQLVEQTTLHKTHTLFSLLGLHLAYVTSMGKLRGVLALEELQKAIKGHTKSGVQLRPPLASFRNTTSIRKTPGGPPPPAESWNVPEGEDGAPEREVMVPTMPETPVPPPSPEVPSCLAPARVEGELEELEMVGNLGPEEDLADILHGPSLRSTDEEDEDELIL
# Active calls of the source: *; i = inactive; . = no result given. In the library only some 2.4% were active in any assay of this set; here they are far more common.
SMILES,Apaf1 inhib,ANO1 activ,DNA FID counter,UBC13 polyUb,TMEM16A inh,TMEM16A reconf,HEK293 Ca mobil,Parental YFP cnt,ClC-1 inh
Cc1cc(OCC(=O)Nc2ccc(Br)cc2)cc2c1C(=O)CC(C)(C)O2,21.3,i,-7.4,-1.8,100*,21.5%*,i,-0.784,-23.5
CC(C)c1noc2ncc(C(=O)c3cc(Cl)cc(Cl)c3O)cc12,9.0,i,-15.5,-10.8,25*,32.5%*,i,-0.882,-3.5
Cc1ccc(C(=O)c2c3ccc(C(F)(F)F)cc3[n+]([O-])n2CCC(N)=O)cc1,5.1,i,-29.5,-21.4,i,.,.,.,.
COc1ccc(NS(=O)(=O)c2ccc3oc(SC4CCOC4=O)nc3c2)cc1 (stereo not drawn),10.0,i,-7.5,-8.7,25*,37.0%*,i,-1.11,-10.5
Cc1ccc(S(=O)(=O)N2CCC(=O)N(C(COCc3ccccc3)Cc3ccccc3)CC2)cc1 (stereo not drawn),21.6,i,-18.2,5.3,i,.,.,.,.
CCOC(=O)C1=C(C)NC2=C(C(=O)C(C(=O)OC)C(C)C2)C1c1ccc(OC)c(O)c1 (stereo not drawn),-6.9,i,-12.5,-3.5,25*,i,i,-0.852,-0.5
CC(NC(=O)[C@H](Cc1c[nH]c2ccccc12)NC(=O)[C@@H]1Cc2ccccc2CN1)c1ccccc1 (stereo partly drawn),5.8,i,5.8,16.7,i,.,.,.,.
CN(Cc1cccs1)c1ncnc2sccc12,-0.6,i,2.4,4.8,25*,i,i,-1.14,-18.0
Cc1ccc(C)c(NC(=O)CSc2sc3c(O)cc(=O)[nH]c3c2C#N)c1,5.8,i,6.7,-6.9,i,i,i,-1.03,-15.5
CC(C)n1c2ccccc2c2cc([N+](=O)[O-])ccc21,10.3,i,2.1,-11.5,i,.,.,.,.
CC(C)(C)c1cc[n+](C2=C([O-])c3ccccc3C(=O)/C2=N\S(=O)(=O)c2ccccc2)cc1,8.9,i,-5.8,-84.3,i,.,.,.,.
Cc1cc(C)c(C#N)c(SCc2ccccc2C)n1,11.9,i,-1.6,-134.5,25*,i,i,-1.03,-17.0
Cn1nc(C(=O)NCCOc2ccccc2)c2ccccc2c1=O,-13.0,i,-6.7,-3.7,i,.,.,.,.
O=C(N/N=C/c1ccc(Br)cc1)c1ccc(NC(=O)c2ccccc2)cc1,.,i,.,.,.,.,.,.,.
C#CCOCCOCCOCCNc1nc(N2CCN(C(=O)[C@H](CO)n3cc([C@@H](N)C(C)C)nn3)CC2)nc(N2CCN(C(=O)[C@H](CO)n3cc([C@@H](N)C(C)C)nn3)CC2)n1,.,i,.,.,.,.,.,.,.
CCOC(=O)C1CCCN(c2ncnc3c2oc2ccccc23)C1 (stereo not drawn),12.0,i,-9.7,-0.9,100*,28.5%*,i,-1.05,-19.5
CCOc1ccccc1NC(=O)CN1CCC(C(=O)c2ccc(OC)cc2)CC1,8.9,i,0.6,-1.9,i,.,.,.,.
Cc1ccc(CNC(=O)CC(C)S(=O)(=O)c2ccc3c(c2)NC(=O)C(C)S3)cc1 (stereo not drawn),0.2,i,-40.7,-2.2,25*,22.0%*,i,-0.951,-8.0
O=C1c2ccccc2C(=O)N1CCCCSc1nc2ccccc2o1,-4.5,i,-6.1,2.7,25*,20.5%*,i,-1.2,1.0
O=C(Nc1nc(-c2ccccc2)cs1)c1ccccc1NS(=O)(=O)c1ccc(F)cc1,26.1,i,-15.4,-3.9,100*,78.0%*,i,-1.2,-32.5
Cc1ccc(Cl)cc1N1CCN(C(=O)COc2ccc(S(=O)(=O)NC(C)C)cc2)CC1,21.4,i,-35.7,16.8,25*,i,i,-0.848,-13.0
CCOC(=O)Cc1csc(NC(=O)c2csc(C)c2)n1,-12.9,i,-6.2,5.2,100*,42.0%*,i,-1.31,-7.0
